Screening data as filed in PubChem BioAssay.
In the library only some 11% were active in any assay of this set; here they are far more common.
S1P1 ag pot – agonists and agonism potentiators of human S1P1 receptor | P21453 | 56,000 compounds, 0.57% hits | S1P1 CRE-bla cells, forskolin, beta-lactamase FRET, potentiator mode; S1P1 agonist co-added at EC20, 2 nM; 100% = saturating reference agonist, 0% = basal | activation, % at 9.5 µM | AID 449;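 active = activation above a cutoff set at the mean activation of all tested compounds plus 3 SD, cut at about 54% in these data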;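 also: forskolin at 4 µM as EC80 and the EC20 agonist is SEW2871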
TNAP act mid DEA – human TNAP activation, intermediate phosphate acceptor; activation factor at 20 µM; AID 813; P05186; purified TNAP, CDP-star luminescence, 100 mM DEA, 30 min; active compounds read high; scale: 0 levamisole-inhibited, 1 vehicle-only enzyme; 64,000 tested, under 10 active;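 active = activation factor of at least 2 at 20 µM, relative to controls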
D1 mod – D1 dopamine receptor (human) allosteric modulation. HEK293 D1, CRE-luciferase, dopamine EC30 potentiation; actives deviate in either direction. AID 641. B-score at 10 µM. P21728. 58,000 compounds, 5.9% hits;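 active = luminescence count or its row- and column-corrected plate score outside the 99.7% band of the plate's sample wells, on either side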
M1 agonist – agonists of M1 muscarinic receptor; 64,000 compounds, 3% hits; B-score at 10 µM; CHO-M1 cells, Fluo-4 calcium fluorescence, agonist mode; active compounds read high; AID 626;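 active = fluorescence rise, raw or as B-score row- and column-corrected plate score, outside the 99.7% band of its plate's samples, either direction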
S1P3 ag – S1P3 (human) receptor agonism. S1P3 NFAT-BLA reporter cells, FRET ratio; relative to 1 µM S1P, basal subtracted. 60,000 compounds, 0.1% hits. activation, % at 4.5 µM. Q99500;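 active = activation above the screen-wide mean plus 3 SD, cut at about 4.5% in these data, passing the limit was not always enough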
Target sequence (Q99500 whole entry, looked up): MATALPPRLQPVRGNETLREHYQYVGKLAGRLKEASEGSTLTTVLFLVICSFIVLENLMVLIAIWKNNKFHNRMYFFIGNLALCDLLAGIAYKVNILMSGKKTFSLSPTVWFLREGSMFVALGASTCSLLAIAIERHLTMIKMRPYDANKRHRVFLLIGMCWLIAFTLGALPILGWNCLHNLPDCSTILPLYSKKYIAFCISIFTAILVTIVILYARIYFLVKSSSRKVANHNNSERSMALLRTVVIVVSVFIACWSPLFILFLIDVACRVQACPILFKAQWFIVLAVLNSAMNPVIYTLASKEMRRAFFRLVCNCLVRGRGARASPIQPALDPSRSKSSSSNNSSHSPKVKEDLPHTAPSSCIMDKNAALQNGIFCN
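Measure – % activation relative to 1 µM S1P (100%), per plate · System – stable CHO line with human S1P3, Gα16, NFAT-BLA reporter · Timing – cells plated overnight, compound 4 h 37 °C, substrate 2 h RT · Technique – fluorescent BLA substrate, ex 405 nm, em 460/535 nm ratio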
M1 antag – antagonists of rat M1 muscarinic receptor; CHO-M1 cells, Fluo-4 calcium, ACh EC80 antagonist mode; active compounds read low; 64,000 compounds, 3.4% hits; B-score at 10 µM; AID 628;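 active = calcium fluorescence response, raw or row-and-column corrected B-score, differing from the plate sample mean either way at a set confidence level, mostly lower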
M1 agonist conf – rat M1 muscarinic agonism, confirmation; shares compounds with M1 agonist; CHO-M1 cells, Fluo-4 calcium fluorescence, agonist mode; actives lie on both sides; fluorescence change (max-min) at 10 µM; 1,700 compounds, 19% hits; AID 1488;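 active = fluorescence change differs from the solvent-only DMSO control mean at a set confidence level in both duplicate runs; inconclusive = differs from solvent-only control mean in just one of two runs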;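 also: an EC20 dose of acetylcholine follows compound addition during the same imaging run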
M4 ag counter – activates rat M4 receptor in counter-screen for M1 agonists; shares compounds with M1 agonist; CHO M4/Gqi5 cells, Fluo-4 calcium fluorescence, agonist mode; actives lie on both sides; fluorescence change (max-min) at 10 µM; 1,700 compounds, 9% hits; AID 1741;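 active = fluorescence change differing from the plate's solvent-only control wells at 99.7% confidence in both duplicates, whether higher or lower; inconclusive = differs from solvent controls in only one of two duplicates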
Numbers stand for hits; i = inactive; ? = inconclusive; nt = no result given.

SMILES	S1P1 ag pot	TNAP act mid DEA	D1 mod	M1 agonist	S1P3 ag	M1 antag	M1 agonist conf	M4 ag counter
COc1ccc2c(c1)CCc1c(C(=O)NCCc3ccc(OC)c(OC)c3)noc1-2	i	i	i	i	i	i	nt	nt
C=CCn1c(=O)c2c(nc3n2CC(C)CN3c2cccc(OC)c2)n(C)c1=O (stereo not given)	i	i	i	1.94	i	i	i	?
Cc1ccc(C)c(N2CCN(Cc3nnnn3C3CCCCC3)CC2)c1	i	i	i	10.2	i	i	i	i
O=C(CSc1nnc(NCc2ccccc2)s1)c1ccco1	i	i	i	i	i	i	nt	nt
COc1ccc(-c2noc(CCC(=O)NCCN3CCN(c4ccccc4F)CC3)n2)cc1	nt	i	-2.8	5.02	nt	i	i	i
O=C(Nc1cccc(NC(=O)c2ccc(-c3cccc(Br)c3)o2)c1)c1ccco1	i	i	-3.4	7.8	i	i	?	i
N#CC1=C(N)SC(N)=C(C#N)C1CCC1CCCCC1	i	i	i	6.3	i	i	i	i
Cc1nnc(NC(=O)C2C3C=CC(O3)C2C(=O)O)s1 (stereo not given)	nt	i	i	3.36	nt	i	?	i
Cc1ccc(-n2ncc3c(N4CCCC4)ncnc32)c(C)c1	i	i	nt	i	i	i	nt	nt
COc1cc(C(=S)N2CCCC2)ccc1O	i	i	nt	i	i	i	nt	nt
COc1ccc(CCn2nnnc2C(C(C)C)N2CCN(c3ncccn3)CC2)cc1OC (stereo not given)	i	i	nt	i	i	i	nt	nt
CC(=O)Nc1ccc(NC(=O)Cn2cnc3c(cnn3C(C)(C)C)c2=O)cc1	i	i	i	i	i	i	nt	nt
Cc1ccc(C(=O)C2=C(O)C(=O)N(CCN(C)C)C2c2ccccn2)o1 (stereo not given)	i	i	i	i	i	i	nt	nt
Cc1ccc(-c2noc(CCC(=O)NCCCN3CCN(c4cccc(Cl)c4)CC3)n2)cc1	i	i	-3.93	4.38	i	-3.74	?	i
O=C(NCc1cccs1)Nc1ccc2c(c1)OCO2	i	i	i	3.08	i	i	?	i
CC1(C)CC(=O)c2cc(OCC(=O)NCCCN3CCN(c4ccc(F)cc4)CC3)ccc2O1	i	i	-4.22	13.2	i	i	i	i
CCCCC(=O)Nc1ccc(N2CCN(C(=O)CC)CC2)cc1	i	i	i	i	i	i	nt	nt
Cc1cc(NC(=O)C2CCN(S(=O)(=O)c3cnc[nH]3)CC2)ccc1Br	i	i	i	i	i	i	nt	nt
COC(=O)c1oc2ccc(Br)cc2c1NC(=O)CCN1CCOCC1	i	i	i	i	i	i	nt	nt
O=C(CSc1nnc(C2COc3ccccc3O2)o1)N1CCCc2ccccc21 (stereo not given)	i	i	i	2.5	i	i	?	i
CCCCC(CC)Cn1c2nc3ccccc3nc2c2c(=N)oc(C)nc21 (stereo not given)	nt	i	i	i	nt	i	nt	nt
COc1cccc(N2CCN(C3CCCC(C)C3)CC2)c1 (stereo not given)	nt	i	i	3.58	i	i	i	i
CCN=C1SC(C(=O)Nc2cccc(OCC)c2)CC(=O)N1CC (stereo not given)	i	i	i	7.6	i	i	i	i
COc1cc(C2C3=C(CC(C)(C)CC3=O)Nc3c2c(=O)[nH]c(=O)n3Cc2ccccc2)ccc1O (stereo not given)	nt	i	i	i	nt	i	nt	nt
CCC(C)c1ccc(O)c(NC(=O)c2ncn[nH]2)c1 (stereo not given)	nt	i	i	12	i	i	-24	i
SMILES	S1P1 ag pot	TNAP act mid DEA	D1 mod	M1 agonist	S1P3 ag	M1 antag	M1 agonist conf	M4 ag counter
O=S(=O)(Cc1ccccc1)N1CCC(c2nc(-c3cccs3)no2)CC1	i	i	i	i	i	i	nt	nt
COc1ccc(CC(=O)Nc2cccc(-c3nnc(-c4cccc(C)c4)o3)c2)cc1OC	nt	i	-2.66	6.56	i	-7.27	i	?
O=C(O)c1cc(O)c2c(c1)C(=O)c1cccc(O)c1C2=O	i	i	i	67.5	i	i	189	?
CN1CCN(c2nc3c(c(=O)n(C)c(=O)n3C)n2CC(=O)C23CC4CC(CC(C4)C2)C3)CC1	i	i	i	i	i	i	nt	nt
O=C(c1ccco1)N1CCN(C(=O)C(Sc2ccccc2)c2ccccc2)CC1 (stereo not given)	i	i	i	3.85	i	i	?	i
O=C(CCn1c(=O)oc2ccccc21)NCCN1CCc2ccccc2C1	i	i	i	3.3	i	i	i	i
CC(=O)Nc1nc(CCC(C)C)cc2c1c(=O)oc1ccccc12	i	i	nt	i	i	i	nt	nt
COc1ccc(OC)c(C2=Nn3c(nnc3-c3ccncc3)SC2)c1	nt	i	nt	i	nt	i	nt	nt
COc1ccc(-n2c(Cc3cc(=O)[nH]c(=O)[nH]3)nnc2SCC(=O)N2CCCC2)cc1	i	i	i	3.5	i	i	i	i
Cc1ccc(Cl)cc1NC(=O)CC(O)(C(F)(F)F)C(F)(F)F	nt	i	-4.2	11	i	-2.5	i	i
O=C(c1cccs1)c1no[n+]([O-])c1C(=O)c1cccs1	i	i	i	12.1	i	-3.19	i	i
CCNc1nc(NC(C)C)nc(N(C#N)C(C)C(=O)N(C)C)n1 (stereo not given)	i	i	nt	i	i	i	nt	nt
c1ccc(-c2noc(-c3ccco3)n2)nc1	nt	i	nt	i	i	i	nt	nt
COc1ccc(C)cc1S(=O)(=O)N1CCCCC1	i	i	i	i	i	i	nt	nt
Cc1[nH]nc2c1C1(CCC3(CC1)OCCO3)C(C#N)=C(N)O2	nt	i	i	i	i	i	nt	nt
N=c1c(S(=O)(=O)c2ccccc2)cc2c(=O)n3ccccc3nc2n1Cc1ccco1	i	i	i	9	i	i	i	i
Cc1ccc(-c2noc(CCC(=O)NCCCN3CCN(c4ccc(F)cc4)CC3)n2)cc1	i	i	-4.98	5.28	i	-2.57	i	i
COc1ccc(-c2noc(Cc3cccs3)n2)cc1	i	i	i	5.26	i	i	i	?
O=C(OCc1nc2ccc(Cl)cc2n1CCO)c1ccc2c(c1)OCO2	i	i	nt	i	i	i	nt	nt
COc1cccc(N2CCN(c3ncnc4c3cnn4-c3ccc(C)cc3C)CC2)c1	i	i	-7.4	9.7	i	i	i	i
Cc1ccc(C2CC(C(F)(F)F)n3nc(C(=O)NCc4ccco4)cc3N2)cc1 (stereo not given)	i	i	i	i	i	i	nt	nt
CCOC(=O)Cn1c2ccc(OC)cc2c2nc3ccccc3nc21	i	i	i	18.6	i	i	i	i
CCOC(=O)C1CCN(C(c2cccnc2)c2c(NC(=O)c3ccco3)sc(C)c2C)CC1 (stereo not given)	i	i	i	i	i	i	nt	nt
